# Source: PubChem BioAssay (several laboratories)
# Platelet DG rel – modulates dense granule release in human platelets. human platelet-rich plasma, SFLLRN dense granule ATP release, luminescence. inhibition, %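 (compounds screened at 7.5 µM in platelet-rich plasma)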. 300,000 compounds, 0.22% hits;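 active means mean replicate score, as percent of positive control, at or above 50; inconclusive means mean below 50 but at least one replicate at or above 50; inactive means mean and every replicate below 50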
# SENP8 block-1 – inhibitors of human SENP8 protease | purified SENP8, Z-RLRGG-aminoluciferin cleavage, luminescence | inhibition, % at 10 µM | 330,000 compounds, 1.2% hits; in the data active means inhibition above about 50%
# SENP6 block – inhibitors of human SENP6 protease; 330,000 compounds, 1.8% hits; Q9GZR1; inhibition, % at 10 µM; Recombinant SENP6 catalytic domain, aminoluciferin luminescence;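 active means inhibition above about 50% at the single tested dose, limit read from the data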;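 further: plate controls were DMSO wells with enzyme for no effect and DMSO wells lacking enzyme for full effect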
# SENP1 FRET inh – inhibitors of human SENP1 SUMO protease catalytic domain. Q9P0U3. inhibition, % at 10 µM. recombinant SENP1 catalytic domain, CyPet-SUMO1-YPet FRET cleavage. 360,000 compounds, 0.21% hits;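 active means inhibition at least 30% at 10 µM, raw YFP signal under a set limit, fluorescence ratio 0.5 to 1.5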;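 further: 0% = enzyme with DMSO and 100% = no enzyme wells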
# Target sequence (Q9P0U3 419-644 limits assumed): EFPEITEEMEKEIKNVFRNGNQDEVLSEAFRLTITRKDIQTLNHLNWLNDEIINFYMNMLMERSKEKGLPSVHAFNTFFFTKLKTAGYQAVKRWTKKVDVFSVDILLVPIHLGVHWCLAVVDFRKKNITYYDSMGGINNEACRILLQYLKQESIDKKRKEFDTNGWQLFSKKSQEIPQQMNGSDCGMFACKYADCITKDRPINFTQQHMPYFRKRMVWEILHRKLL
#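 Test system: recombinant human SENP1 catalytic domain, His6-tagged / Medium: pH 8 Tris buffer with EDTA, NaCl, BME, BSA, NP40, catalase / Also added: SUMO1 FRET substrate flanked by Cypet and Ypet, 25 nM / Times: 50 min reaction at room temperature / Signal: FRET, CFP and YFP emission / Control set: no-enzyme low control and enzyme-plus-DMSO high control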
# SENP8 block-2 – blocks human SENP8 cleavage of Nedd8 substrate; recombinant SENP8, Nedd8 substrate fluorescence; inhibition, % at 20 µM; 360,000 compounds, 0.64% hits; in the data active means inhibition mostly above about 40%, no sharp cut-off; inactive means mostly below about 27%
# SENP7 inh – SENP7 protease inhibition; Q9BQF6; recombinant SENP7, Z-RLRGG-aminoluciferin luminescence, 40 min; AID 434973; inhibition, % at 5 µM; 330,000 compounds, 1.5% hits;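 active means inhibition above about 50% at the single test dose, limit read from the data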;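 further: plate controls were DMSO with enzyme for no effect and no enzyme buffer wells for full effect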
# SENP8 conf – confirmation of human SENP8 protease inhibitors. shares compounds with SENP7 inh. Recombinant SENP8, Z-RLRGG-aminoluciferin luminescence, 60 min. inhibition, % at 12.5 µM. 6,200 compounds, 40% hits;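 active means mean inhibition across replicates above about 50%, limit read from the data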
# SENP6 confirm – human SENP6 inhibition, confirmed. shares compounds with SENP7 inh. recombinant SENP6, Z-RLRGG-aminoluciferin luminescence. inhibition, % at 12.5 µM. 6,200 compounds, 58% hits. AID 488915
# SENP7 conf – confirmation of human SENP7 protease inhibitors | 6,200 compounds, 69% hits | AID 488917 | inhibition, % at 12.5 µM | recombinant SENP7, Z-RLRGG-aminoluciferin luminescence, 40 min | shares compounds with SENP7 inh
# Casp3 SENP sel – selectivity test for SENP inhibitors: human caspase-3 inhibition. shares compounds with SENP7 inh. purified caspase-3, Z-DEVD-aminoluciferin luminescence, 60 min. inhibition, % at 12.5 µM. 6,200 compounds, 60% hits;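 active means mean inhibition above about 50%, limit read from the data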;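 further: plate controls were enzyme with DMSO for no effect and wells without caspase-3 for full effect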
# Target sequence (P42574 28-227 limits assumed): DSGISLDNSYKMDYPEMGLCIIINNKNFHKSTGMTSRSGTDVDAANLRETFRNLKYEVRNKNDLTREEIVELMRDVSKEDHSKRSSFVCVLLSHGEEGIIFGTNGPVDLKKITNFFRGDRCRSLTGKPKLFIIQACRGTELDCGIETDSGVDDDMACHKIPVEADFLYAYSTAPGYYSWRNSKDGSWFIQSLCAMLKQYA
# Luc interf – luminescence interference (SENP counter-screen); shares compounds with SENP7 inh; Pre-incubated SENP8/Z-RLRGG-aminoluciferin, luciferase luminescence interference; inhibition, % at 12.5 µM; 6,200 compounds, 39% hits;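 active means mean inhibition above about 50% when retested at one dose, limit read from the data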;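 further: plate controls were DMSO wells with completed reaction for no effect and substrate without enzyme for full effect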
# * hit, by the source's call; i = inactive; ? = inconclusive; / = not tested or not shown; ! = not confirmed by another sample. A selection: hits, their analogues and other compounds. The true share with any hit is near 2.6%.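 How the source made its calls, unless noted: active means mean inhibition above about 50% in the one-dose retest (limit read from the data); inactive means the rest.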
SMILES,Platelet DG rel,SENP8 block-1,SENP6 block,SENP1 FRET inh,SENP8 block-2,SENP7 inh,SENP8 conf,SENP6 confirm,SENP7 conf,Casp3 SENP sel,Luc interf
Cc1cccc(C(=O)O/N=C2\CCCc3ccccc32)c1,-1,65*,92*,1,4,90*,43,88*,98*,78*,64*
Cc1cccc(/C(N)=N/OC(=O)c2ccoc2C)c1,37,94*,97*,1,14,98*,97*,97*,102*,97*,96*
O=C(O/N=C1\CCCc2ccccc21)c1cccc(Cl)c1,-1,46,83*,3,5,82*,66*,64*,90*,65*,43
CC(C)Oc1cccc(C(=O)C2CCCN(C(=O)c3ccnn3C)C2)c1 (stereo not given),0,-12,-12,2,5,-8,/,/,/,/,/
CCN(CC)CCN1C(=O)Cn2c(C)c(C)c3cccc1c32,-4,-8,-14,4,20,58*!,-5,3,0,0,0
CN1CCN(C(=O)c2ccc(CNS(=O)(=O)c3ccc(F)c(Cl)c3)cc2)CC1,-1,-10,6,1,1,-15,/,/,/,/,/
CCC(=O)Nc1ccc2oc(-c3cccc(C)c3)nc2c1,/,94*,99*,2,i,98*,5,98*,103*,96*,75*
O=C(Nc1nccs1)c1ccc2c(c1)OCO2,18,44,63*,-2,6,48,-5,8,68*,67*,0
O=C(c1ccccc1)n1c(=S)nc2ccccn21,36,70*,78*,1,2,90*,2,74*,93*,57*,15
CCOC(=O)c1c(NC(=O)C2CCCCC2)sc2c1CCN(C(C)C)C2,17,-4,13,-91,-6,1,/,/,/,/,/
CC(C)C(=O)Nc1cccc(S(=O)(=O)NC2=NCCC2)c1,/,/,/,4,15,/,/,/,/,/,/
O=C(NCc1ccccc1Cl)c1ccc2nc([C@@H]3O[C@H](CO)[C@H](O)[C@H](O)[C@H]3O)[nH]c2c1,/,/,/,0,8,/,/,/,/,/,/
Cc1cccc(/C=N/NC(=O)c2ccc3c(c2)OCCO3)c1O,38,94*,94*,-5,11,97*,96*,98*,103*,94*,66*
O=c1c2sc(-c3ccccc3)cc2nc2n1CCCCC2,0,37,54*,9,22,43,38,37,74*,47,54*
Nc1ccc2oc(-c3ccc4nc[nH]c4c3)nc2c1,25,30,67*,-36,-321,58*,54*,55*,86*,80*,50*
O=Cc1ccc(OCc2ccc3c(c2)OCO3)cc1,10,62*,77*,-1,32,71*,73*,73*,92*,81*,83*
COc1ccc(C=C2CCc3ccccc3C2=O)cc1,/,/,/,-12,-13,/,/,/,/,/,/
Cc1ccc2c(c1)c(=O)c1c3n2CCN(C(=O)CCl)C3CC1 (stereo not given),3,27,50*,-17,-179,31,24,60*,17,5,-4
COc1ccc(NC(=O)c2nc(C)n(-c3ccc([N+](=O)[O-])cc3)n2)cc1,-1,2,-12,1,9,-2,/,/,/,/,/
O=[N+]([O-])c1ccc2c(c1N1CCCCC1)=NC1(CCCCC1)[N+]=2[O-],-3,12,25,-3,35,1,/,/,/,/,/
CCOc1cc(-c2nc(-c3ccccc3OC)no2)cc(OCC)c1OCC,0,-10,-12,3,6,-12,/,/,/,/,/
CCc1ccc(/C=C/C(=O)c2ccc(N3CCOCC3)cc2)cc1,-3,-15,-11,4,-20,-1,/,/,/,/,/
Cc1ccc(C(=O)O/N=C(\N)Cc2ccc([N+](=O)[O-])cc2)c(Cl)c1,-5,2,-7,1,21,7,/,/,/,/,/
CCOC(=O)c1ccc(-n2c(CN3CCOCC3)nc3ccc([N+](=O)[O-])cc3c2=O)cc1,-5,10,-8,0,35,5,/,/,/,/,/
N#C/C(=C(/O)c1ccco1)c1nc2ccccc2[nH]1,-3,0,31,-18,-48,-1,/,/,/,/,/
SMILES,Platelet DG rel,SENP8 block-1,SENP6 block,SENP1 FRET inh,SENP8 block-2,SENP7 inh,SENP8 conf,SENP6 confirm,SENP7 conf,Casp3 SENP sel,Luc interf
O=C(NC(=S)Nc1ccc(S(=O)(=O)Nc2nccs2)cc1)c1ccc(F)cc1,1,23,64*,-2,11,1,36,33,66*,45,52*
Nc1ccc(-n2nc3ccccc3n2)cc1,1,38,41,-123,-452,64*,36,56*,87*,60*,67*
O=C(CN1C(=O)c2ccccc2S1(=O)=O)c1ccc(Cl)cc1Cl,-9,72*,67*,-1,-2,8,73*,77*,84*,50*,9
CC(=O)Nc1cccc(NC(=O)c2ccccc2Cl)c1,/,/,/,2,-2,/,/,/,/,/,/
CCc1ccc(OC(=O)/C=C/c2ccco2)cc1,3,69*,89*,0,4,81*,7,77*,94*,50*,18
CC(C)C(NC(=O)c1cccc(S(=O)(=O)N2CCOCC2)c1)C(=O)NCc1ccc(Cl)cc1 (stereo not given),/,3,-10,-3,10,8,/,/,/,/,/
CCCNC(=O)C1CC(=O)N(c2ccc(OCc3ccc(F)cc3)cc2)C1 (stereo not given),17,87*,87*,1,6,88*,44,56*,71*,94*,15
O=C(/C=C/c1ccc2c(c1)OCO2)Nc1cccnc1,25,77*,84*,-1,-257,85*,4,80*,97*,89*,76*
O=C1CNC(=S)N1c1nc(-c2ccccc2)cs1,5,88*,96*,-1,18,88*,-4,6,2,14,7
Cc1ccc(S(=O)(=O)Cc2ccc(C(=O)OCc3ccccc3)cc2)cc1,0,6,-13,2,12,0,/,/,/,/,/
CSc1ccc(/C=C/C(=O)NC(=O)c2ccccc2O)cc1,1,79*,93*,-8,-392,48,22,15,10,5,18
c1ccc2c(Nc3nnc(-c4ccncc4)s3)cccc2c1,12,46,61*,-2,-105,3,15,51*,81*,48,5
Cc1cccc(N2CC(C(=O)Nc3ccc(N4CCOCC4)cc3)CC2=O)c1C (stereo not given),/,2,1,1,19,0,/,/,/,/,/
